# Shown are actives, neighbours in structure and some others; about 1.6% of the full set was active somewhere.
# proCasp7 act – counter-screen for procaspase-3 activators: activators of human procaspase-7. activation, % at 8.5 µM. recombinant procaspase-7, Ac-DEVD-pNA absorbance 405 nm; D23A/D198A/D206A triple mutant, cannot self-cleave; scale: DMSO 0, 5 µM enzyme 100. P55210. 330,000 tested, 0.093% active;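 active = percent activation above the screen-wide mean plus 3 SD, cut at about 25% in these data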
# Target sequence (P55210 whole entry D23A/D198A/D206A): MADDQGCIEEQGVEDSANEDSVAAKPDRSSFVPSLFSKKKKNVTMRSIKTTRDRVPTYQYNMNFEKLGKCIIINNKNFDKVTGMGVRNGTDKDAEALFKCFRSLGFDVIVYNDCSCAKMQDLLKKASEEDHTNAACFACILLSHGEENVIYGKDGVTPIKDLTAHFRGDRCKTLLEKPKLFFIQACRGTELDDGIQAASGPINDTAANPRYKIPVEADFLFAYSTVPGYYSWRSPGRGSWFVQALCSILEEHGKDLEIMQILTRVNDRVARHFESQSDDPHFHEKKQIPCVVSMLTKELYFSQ
#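 Assay system: Uncleavable procaspase-7 mutant enzyme; Input: 2 µM procaspase-7 mutant as dispensed; Also added: DEVD-pNA substrate; Medium: Zinc-free HEPES pH 7.4 with 300 mM NaCl, 0.01% Triton X-100; Timing: 1 h compound preincubation, 2 h substrate cleavage, 25 °C; Measured by: Epi-absorbance of released pNA at 405 nm, two timepoints.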
# proCasp3 act – procaspase-3 (human) activation | P42574 | recombinant procaspase-3 D3A, Ac-DEVD-pNA absorbance 405 nm | activation, % at 8.5 µM | 330,000 tested, 0.11% active | AID 463141;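 active = activation above the mean of all tested compounds plus 3 SD, cut at about 21% in these data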;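 note: 0% = DMSO alone and 100% = DMSO wells spiked with extra 5 µM PC-3 D3A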
# Target sequence (P42574 whole entry D9A/D28A/D175A): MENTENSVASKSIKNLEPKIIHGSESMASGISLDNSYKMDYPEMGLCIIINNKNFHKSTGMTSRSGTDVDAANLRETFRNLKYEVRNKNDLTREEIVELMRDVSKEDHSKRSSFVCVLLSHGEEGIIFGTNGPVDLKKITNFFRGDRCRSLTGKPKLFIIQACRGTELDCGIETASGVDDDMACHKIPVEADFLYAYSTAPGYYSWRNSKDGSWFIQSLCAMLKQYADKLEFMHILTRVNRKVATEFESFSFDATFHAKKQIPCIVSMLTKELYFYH
#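 Compound: 8.5 µM single point, 0.8% DMSO / Material: Autoprocessing-dead procaspase-3 D3A mutant enzyme / Timing: 1 h preincubation plus 2 h reaction at 25 °C / Medium: Zinc-free HEPES/NaCl buffer with 0.01% Triton X-100 at pH 7.4 / Technique: 405 nm absorbance of p-nitroaniline, reads at 0 and 120 min / Repeats: one well per compound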
# sPLA2-III inh – Inhibits HGIII-sPLA2 liposome hydrolysis, primary screen | Q9NZ20 | QFRET BODIPY PC-A2 liposome hydrolysis, fluorescence | 370,000 tested, 0.56% active | inhibition, % at 12.2 µM;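 active = inhibition above mean plus 3 SD of compounds lying within the high and low control bounds, cut at about 19% in these data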;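 note: 0% = median of test compound wells and 100% = no enzyme DMSO wells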
# PLCg1 inh – PLC-gamma1 (human) inhibition, primary screen | P19174 | purified PLC-gamma1, fluorogenic substrate, fluorescence | inhibition, % at 12.2 µM | 370,000 tested, 0.84% active; in the data active = inhibition above about 9.5%
# PLC-beta3 inh – PLC-beta3 (human) inhibition, primary screen; Q01970; Purified PLC-beta3, fluorogenic substrate, fluorescence; inhibition, % at 12.2 µM; 370,000 tested, 0.18% active; AID 720704;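 note: 0% = median of compound wells on plate and 100% = full blocker control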
# PLCg1 ctr – PLC-gamma1 inhibition, counter-screen for PLC-beta3 hits | shares compounds with PLCg1 inh | purified PLC-gamma1, fluorogenic substrate, fluorescence | 3,300 tested, 3.1% active | inhibition, % at 12.3 µM; in the data active = inhibition above about 9.5%
# PLCbeta3 conf – confirmation of human PLC-beta3 inhibitors; 3,300 tested, 1% active; AID 743261; shares compounds with PLCg1 inh; purified PLC-beta3, fluorogenic substrate fluorescence; inhibition, % at 12.3 µM
# Active calls of the source: *; · = no result shown. Cut-off read from the data, not from the text of the source, unless noted: active = inhibition above about 11%; inactive = the rest.
SMILES,proCasp7 act,proCasp3 act,sPLA2-III inh,PLCg1 inh,PLC-beta3 inh,PLCg1 ctr,PLCbeta3 conf
CC1OC(=O)c2cc3ccccc3nc21 (stereo unspecified),·,·,19,-3,-10,·,·
CCOc1ccccc1CN1CCN(CCCn2cccn2)CC1CCO (stereo unspecified),2,-3,6,0,6,·,·
CN(CCC1CCOCC1)C(=O)C1CCC(=O)N(CCc2ccccc2)C1 (stereo unspecified),2,-3,6,9.7*,1,0,-51
CC(C)COP(=O)(CNC(=O)CN1C(=O)c2ccccc2S1(=O)=O)OCC(C)C,-1,0,-2,9.8*,1,-9,-3
O=S(=O)(/N=C(/Nc1ccccc1)C(F)(F)F)c1ccccc1,-9,-4,-1,9.6*,5,-5,0
CCc1cccc(NS(=O)(=O)c2c(C)n[nH]c2C)c1,9,1,-29,9.8*,4,-4,-2
CCCCn1nnnc1C(c1ccccc1)N1CCN(c2ccccn2)CC1 (stereo unspecified),·,·,-3,-1,2,·,·
COc1ccc(C(CC(=O)N2CCCC2)c2ccc(F)cc2)cc1 (stereo unspecified),9,5,8,11*,2,5,4
COc1ccc(-c2ccc(NS(=O)(=O)c3cccc([N+](=O)[O-])c3)cc2)nn1,3,-2,-8,13*,-2,-3,-1
O=C(Cc1ccccc1)Nc1ccc(N2CCOCC2)cc1,0,-5,5,0,-2,·,·
CC(OCC(O)CN(C)Cc1nc2ccccc2c(=O)[nH]1)c1ccc(Cl)cc1 (stereo unspecified),4,7,11,0,1,·,·
CCCCCc1ccc(NC(=O)OCCCN2CCC3(CCC(c4ccccc4)CC3)C2=O)cc1 (stereo unspecified),·,·,19,-2,4,·,·
Cc1ccc2nc(NCCNC(=O)c3ccccc3)c(C#N)cc2c1,2,-3,1,-35,-46,·,·
COc1ccc(N(CC(=O)NCCC2=CCCCC2)S(=O)(=O)c2c(C)[nH]c(=O)[nH]c2=O)cc1,10,3,-7,0,-7,·,·
CCOC(=O)COc1ccc(S(=O)(=O)N2CCN(c3ccc(OC)cc3)CC2)cc1,-10,-3,8,9.5*,-2,1,2
COC(=O)c1sccc1NC(=O)CN(C)NS(=O)(=O)c1ccc(F)cc1,-3,-5,5,12*,4,-6,0
O=S(=O)(Nc1ccc(C(O)(C(F)(F)F)C(F)(F)F)cc1)c1cccc2cccnc12,·,·,-53,10*,-2,-2,-4
COc1ccccc1N(C(=O)c1snc(C(N)=O)c1N)C(C(=O)NCc1ccccc1)c1ccc(C)o1 (stereo unspecified),·,·,-7,-22,-37,·,·
O=C(Nc1ccc(Cl)c(Cl)c1)Nc1ccc(Br)cc1F,-1,2,4,8,12*,0,-2
CCOC(=O)/C(C#N)=C1/C=CN(c2ccccc2)C=N1,1,9,5,11*,6,7,7
CCSc1ccc([C@@H]2[C@@H]3C(=O)N(CC)C(=O)[C@@H]3[C@]3(C(=O)OC)CCCCN23)cc1,9,0,-4,1,-2,·,·
CCOC(=O)C1=C(C)NC(=O)NC1c1ccc(NC(C)=O)cc1 (stereo unspecified),8,1,2,-2,-6,·,·
COC(=O)CN(n1cnnc1)S(=O)(=O)c1ccccc1Cl,1,1,4,10*,4,1,3
COc1ccc(/C=N/NS(=O)(=O)c2ccc(C)cc2)cc1OC(=O)c1ccccc1,-2,5,-30,11*,-1,-3,-1
C=C(C)c1cccc(C(C)(C)NC(=O)Nc2cc(C)ccc2OC)c1,-11,2,-11,-2,1,·,·
SMILES,proCasp7 act,proCasp3 act,sPLA2-III inh,PLCg1 inh,PLC-beta3 inh,PLCg1 ctr,PLCbeta3 conf
O=Nc1c(O)[nH]c2ccc(Cl)c(Cl)c12,·,·,-77,-1,1,·,·
O=c1c2ccccc2nc2n1CC/C2=C\N1CCN(c2ccc([N+](=O)[O-])cc2)CC1,-7,-12,6,-13,-27,·,·
COc1ccc2c(C)c(CC(=O)N3CCN(C(=O)C4COc5ccccc5O4)CC3)c(=O)oc2c1 (stereo unspecified),0,2,-2,-142,-187,·,·
COc1ccc(C(=O)Nc2cc(C)nc3ccccc23)cc1OC,-7,3,8,10*,2,-6,-2
Nc1nc2c(c(=O)[nH]1)C(c1cccc3ccccc13)C1=C(N2)c2ccccc2C1=O (stereo unspecified),·,·,-8,-24,-29,·,·
CCC(C)(C)C1CCc2[nH]nc(C(=O)O)c2C1 (stereo unspecified),0,2,7,2,2,·,·
CCCC(=O)Nc1ccc(N2CCN(C(=O)c3cc4ccccc4o3)CC2)cc1,6,7,9,11*,2,-6,-1
Nc1nc(Nc2ccccc2F)nc(NCc2ccco2)c1[N+](=O)[O-],9,-4,-5,13*,-6,-2,-2
Cc1ccc(/C(O)=C2/C(=O)C(=O)OC2c2ccc(Cl)cc2)cc1 (stereo unspecified),-6,-4,7,0,2,·,·
Cc1cc(-c2nnc(SCc3ccccn3)o2)no1,-4,-5,11,14*,11*,-4,-1
c1ccc(CN=C2CCCc3ccccc3N2)cc1,·,·,-5,-2,1,·,·
O=C(CC1SCCNC1=O)Nc1cc(Cl)cc(Cl)c1 (stereo unspecified),-2,6,-7,3,12*,2,-3
Cn1cccc1C(=O)NC(=O)COC(=O)CC12CC3CC(CC(Br)(C3)C1)C2,-13,11,3,-9,-9,·,·
CCOC(=O)c1ccc(N2N=C(C)/C(=C/C=C/c3ccco3)C2=O)cc1,4,10,0,0,1,·,·
COC(=O)C(CC(C)C)NC(=O)c1ccc([N+](=O)[O-])c(C)c1 (stereo unspecified),5,3,1,1,3,·,·
CC1CCCN(c2nc(NCc3ccco3)nc(N)c2[N+](=O)[O-])C1 (stereo unspecified),-3,-9,-36,16*,3,0,3
CN(c1cccc(NC(=O)c2ccc(Cl)c(S(=O)(=O)N3CCOCC3)c2)c1)S(C)(=O)=O,·,·,1,0,-7,·,·
